These results are taken from ChEMBL document CHEMBL1145952, “Hybrid-designed inhibitors of p38 MAP kinase utilizing N-arylpyridazinones” (J Med Chem, 2003).

The term IC50 denotes the point on the concentration scale where inhibition reaches its midpoint. A word on the inhibition: it is the relative decrease from the control value, in per cent. As a reminder, the inhibition in vivo is the relative decrease from the control value, in per cent. Lower therefore signals a weak effect.

Test [1] concerns the target Mitogen-activated protein kinase 11 (Mus musculus, UniProt Q9WUI1). Briefly: Displacement of [gamma-33P]-ATP binding from active recombinant murine FLAG-Mitogen-activated protein kinase p38 beta fusion protein (GST-ATF2). In a few lines:
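Filter-plate binding assay of compound competing with [γ-33P]ATP on active recombinant murine FLAG-tagged p38 fusion protein, with GST-ATF2. IC50 values are the average of two or more separate assays. Repeat determinations differed by ±20% on average.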

For test [2], the target named is T1, MAP kinase p38 (Homo sapiens, UniProt O15264+Q15759+Q16539+P53778). Briefly: Inhibition of Tumor necrosis factor alpha release from LPS-induced THP-1 cells by ELISA. It is filed as functional, cell-based. In a few lines: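 Human THP-1 monocytic cells stimulated with LPS. Human TNFα in the cell supernatant measured by ELISA.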
A general note: An ELISA detects its analyte on a solid surface through an enzyme-linked reagent.

Test [3] addresses Mitogen-activated protein kinase 9 (Homo sapiens) (UniProt P45984). Briefly: Inhibition of recombinant human flag-tagged JNK2-beta-2 at 10000 nM. It is filed as functional. In a few lines:
(§1)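 Kinase assay with recombinant human FLAG-tagged JNK2β fusion protein phosphorylating GST-ATF2. Phosphorylated GST-ATF2 detected by HTRF.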

The target of test [4] is Mitogen-activated protein kinase 14 (Mus musculus, UniProt P47811). In words: Tested in vitro for filter plate binding versus gamma-[33P]ATP in active recombinant murine FLAG-P38 alpha fusion protein (GST-Activating transcription factor-2).
Chain of Mitogen-activated protein kinase 14 (P47811 whole entry, the tested form may be a part): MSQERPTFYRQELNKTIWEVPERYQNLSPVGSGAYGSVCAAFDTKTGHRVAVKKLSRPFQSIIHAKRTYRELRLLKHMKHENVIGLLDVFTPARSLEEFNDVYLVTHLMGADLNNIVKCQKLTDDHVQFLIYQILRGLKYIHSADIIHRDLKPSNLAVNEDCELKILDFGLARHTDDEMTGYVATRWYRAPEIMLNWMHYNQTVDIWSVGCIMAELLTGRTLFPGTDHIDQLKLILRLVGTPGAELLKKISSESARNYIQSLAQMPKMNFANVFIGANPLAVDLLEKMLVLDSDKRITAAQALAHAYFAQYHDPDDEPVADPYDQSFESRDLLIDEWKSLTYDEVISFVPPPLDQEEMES
Test [5] has as its target T1, MAP kinase p38. Briefly: Inhibition of LPS-induced p38-related Tumor necrosis factor alpha release by THP-1 cells at 4000 nM. It is filed as functional, cell-based.
Test [6] concerns the target Mitogen-activated protein kinase 11 (Mus musculus) (UniProt Q9WUI1). In words: Displacement of [gamma-33P]-ATP from recombinant murine Mitogen-activated protein kinase p38 beta at 5000 nM.
Test [7] has as its target Mitogen-activated protein kinase 9 (Homo sapiens) (UniProt P45984). In words: Inhibition of recombinant human flag-tagged JNK2-beta-2 at 5000 nM. It is filed as functional. In a few lines:
as §1

Test [8] deals with T1, MAP kinase p38. Briefly: Inhibition of LPS-induced p38-related Tumor necrosis factor alpha release in human whole blood at 4000 nM. It is filed as functional, tissue-based.
Test [9] relates to Mus musculus. Briefly: (§2) Ex vivo inhibition of Mitogen activated protein kinase activated protein 1 hr after 3 mg/kg dose. It is filed as functional, organism-based. Also on record: dose 3 mg/kg. The procedure, abridged: (§3)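 BALB/c mice (n = 5 per compound) dosed ip at 3 mg/kg in DMSO/EtOH/PEG400/saline (10:10:60:20). Blood collected 1 h after dosing and murine MAPKAP activity measured ex vivo as % inhibition. Significance versus vehicle assessed at p < 0.05.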

In test [10] the test system is Mus musculus. Briefly: Tested ex vivo for MAPKAP plasma concentration at 1 hr after dosing. It is filed as functional, organism-based. The procedure, abridged: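 BALB/c mice (n = 5) given 3 mg/kg ip in DMSO/EtOH/PEG400/saline (10:10:60:20); blood drawn 1 h post-dose. Plasma level determined by bioassay: serial plasma dilutions run in the p38 inhibition assay, and the compound's free p38 IC50 multiplied by 1/(plasma dilution giving 50% inhibition, EC50).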

The target in test [11] is T1, MAP kinase p38. Briefly: Inhibition of LPS-induced p38-related Tumor necrosis factor alpha release in human whole blood. It is filed as functional, tissue-based.
The species entered for test [12] is Mus musculus. Briefly: Tested ex vivo for MAPKAP inhibition, activity expressed as plasma concentration. It is filed as functional, organism-based. The procedure, abridged: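 Mice dosed ip at 3 mg/kg and plasma taken 1 h after dosing. Plasma compound level determined by bioassay: plasma was diluted in the p38 inhibition assay to find the dilution giving 50% inhibition (EC50). Concentration = free-compound p38 IC50 × 1/dilution factor.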

Test [13] in a line: as §2. It is filed as functional. As to conditions: Mus musculus. In a few lines:
as §3

The target of test [14] is Mitogen-activated protein kinase 9 (Homo sapiens) (UniProt P45984). Briefly: Inhibition of recombinant human flag-tagged JNK2-beta-2 at 1000 nM. It is filed as functional. The procedure, abridged:
as §1

In test [15] the target is Mitogen-activated protein kinase 11 (Mus musculus) (UniProt Q9WUI1). Briefly: Displacement of [gamma-33P]-ATP from recombinant murine Mitogen-activated protein kinase p38 beta at 100 nM.
Chain of Mitogen-activated protein kinase 11 (Mus musculus) (Q9WUI1 whole entry): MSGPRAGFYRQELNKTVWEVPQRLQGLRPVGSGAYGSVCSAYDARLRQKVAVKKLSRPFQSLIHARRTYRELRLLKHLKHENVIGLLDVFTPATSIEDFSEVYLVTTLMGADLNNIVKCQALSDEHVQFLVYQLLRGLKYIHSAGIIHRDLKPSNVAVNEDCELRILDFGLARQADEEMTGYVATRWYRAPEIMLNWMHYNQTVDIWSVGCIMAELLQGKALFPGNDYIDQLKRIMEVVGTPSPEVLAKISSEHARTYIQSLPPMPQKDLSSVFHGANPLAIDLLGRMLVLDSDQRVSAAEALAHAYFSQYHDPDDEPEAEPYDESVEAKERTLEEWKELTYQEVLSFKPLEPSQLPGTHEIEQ
The target of test [16] is Mitogen-activated protein kinase 14 (Mus musculus) (UniProt P47811). In words: Inhibition of [gamma-33P]-ATP binding to recombinant murine p38 alpha at 100 nM.
Chain of Mitogen-activated protein kinase 14 (Mus musculus) (P47811 whole entry): as the sequence (P47811 whole entry, the tested form may be a part) above

Chain of Mitogen-activated protein kinase 11 (Q9WUI1 whole entry, the tested form may be a part): as the sequence (Q9WUI1 whole entry) above
Chain of Mitogen-activated protein kinase 9 (Homo sapiens) (P45984 whole entry, looked up, the tested form may be a part): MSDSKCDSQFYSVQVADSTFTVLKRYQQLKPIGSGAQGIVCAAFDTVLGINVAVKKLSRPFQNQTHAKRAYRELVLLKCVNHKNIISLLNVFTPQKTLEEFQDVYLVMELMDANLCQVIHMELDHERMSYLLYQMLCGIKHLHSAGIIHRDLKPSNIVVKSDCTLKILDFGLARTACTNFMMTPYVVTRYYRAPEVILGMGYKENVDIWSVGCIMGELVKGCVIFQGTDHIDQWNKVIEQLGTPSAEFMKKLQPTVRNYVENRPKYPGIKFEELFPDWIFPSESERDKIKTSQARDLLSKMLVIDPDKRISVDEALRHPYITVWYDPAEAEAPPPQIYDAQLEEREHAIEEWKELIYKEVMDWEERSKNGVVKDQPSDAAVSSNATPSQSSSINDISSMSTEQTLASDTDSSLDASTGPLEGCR

Regarding `O=C1CCC(c2c(-c3ccc(F)cc3Cl)nc3ccccn23)=NN1c1c(Cl)cccc1Cl`, the figures for the concentration for half-maximal inhibition (IC50) (in test [1]; against MAP kinase p38 [2]; in test [4]) were 670 nM, 180 nM and 42 nM, respectively. In test [3], the inhibition is 0%.

Take `O=C1CCC(c2c(-c3cccc(Cl)c3Cl)nc3ccccn23)=NN1c1c(Cl)cccc1Cl`: the inhibition is 59% against MAP kinase p38 [5], 57% in test [6] and 26% in test [7]. Also, the IC50 in test [4] was 2000 nM.

Turning to `O=c1ccc(-c2c(-c3ccc(F)cc3)nc3ccccn23)nn1-c1c(Cl)cccc1Cl`, the figures for the concentration for half-maximal inhibition (IC50) (in test [1]; against MAP kinase p38 [2]; in [4]) were 153 nM, 70 nM and 49 nM, respectively. Moreover, the inhibition in test [3] was 40%; against MAP kinase p38 [8], 60%.

The molecule `O=c1ccc(-c2c(-c3cccc(C(F)(F)F)c3)nc3ccccn23)nn1-c1ccccc1Cl` displayed an inhibition against MAP kinase p38 [5] of 48%. Also, in test [4], the IC50 was 344 nM.

With `O=c1ccc(-c2c(-c3cccc(Cl)c3Cl)nc3ccccn23)nn1-c1c(Cl)cccc1Cl`, the figures for the IC50 in [1] and in [4] were 890 nM and 270 nM, respectively. Also, the inhibition at MAP kinase p38 [5] was found to be 65%; in test [7] it was 14%.

`O=c1ccc(-c2c(-c3ccc(F)cc3Cl)nc3ccccn23)nn1-c1c(Cl)cccc1Cl`: the figures for the IC50 (in test [1]; against MAP kinase p38 [2]; in test [4]) were 64 nM, 161 nM and 14 nM, respectively. In addition, in test [3], the inhibition amounted to 23%.

As to `O=c1ncn2nc(Sc3ccc(F)cc3F)ccc2c1-c1c(Cl)cccc1Cl`, in the test with Mus musculus [9], the inhibition was found to be 29%. The molecule also displayed a Concentration in the test with Mus musculus [10] of 1730 nM.

Regarding `Cc1ccccc1-n1nc(-c2c(-c3ccc(F)cc3F)nc3ccccn23)ccc1=O`, the IC50 on MAP kinase p38 [11] turned out to be 870 nM; in test [1], 140 nM; at MAP kinase p38 [2] it was 68 nM; in test [4] it was 26 nM. Also, the inhibition in test [7] was 15%.

Take `O=c1ccc(-c2c(-c3ccc(F)cc3F)nc3ccccn23)nn1-c1c(Cl)cccc1Cl`: the results for the IC50 (on MAP kinase p38 [11]; in test [1]; in [4]) were 1000 nM, 112 nM and 22 nM, respectively. Moreover, the values for the inhibition (on MAP kinase p38 [5]; in [7]) were 89% and 11%, respectively.

With `Cc1ccccc1-n1nc(-c2c(-c3ccc(F)cc3Cl)nc3ccccn23)ccc1=O`, the IC50 on MAP kinase p38 [11] came out at 100 nM; in test [1], 28 nM; against MAP kinase p38 [2], 20 nM; in test [4], 9 nM. For the same molecule, in the test filed under Mus musculus [12], the Concentration was found to be 810 nM. Further, the inhibition in vivo at 3 mg/kg in test [13] came to 42%. The inhibition in [7] stood at 16%.

Take `O=C1CCC(c2c(-c3ccc(F)cc3Cl)nc3ccccn23)=NN1c1ccccc1Cl`: the IC50 came to 2600 nM in [1], 400 nM against MAP kinase p38 [2] and 208 nM in test [4]. In test [3], the inhibition was 0%.

For the molecule `O=c1ccc(-c2c(-c3cccc(C(F)(F)F)c3)nc3ccccn23)nn1-c1c(Cl)cccc1Cl`, the inhibition at MAP kinase p38 [5] is 41%; in test [3] it was 0%; in test [6], 50%. Moreover, in test [4], the 50% inhibitory concentration (IC50) was found to be 1000 nM.

As for `Cc1ccccc1N1N=C(c2c(-c3ccc(F)cc3F)nc3ccccn23)CCC1=O`, the IC50 on MAP kinase p38 [11] was found to be 440 nM; in test [1] it was 78 nM; on MAP kinase p38 [2], 14 nM; in [4] it was 8 nM. Further, in [3], the inhibition was 4%.

For the molecule `O=C1CCC(c2c(-c3ccc(F)cc3F)nc3ccccn23)=NN1c1c(Cl)cccc1Cl`, the IC50 turned out to be 205 nM at MAP kinase p38 [11], 63 nM in test [1], 10 nM against MAP kinase p38 [2] and 8 nM in test [4]. Also, the inhibition in test [3] turned out to be 22%.

With `Cc1ccccc1N1N=C(c2c(-c3ccc(F)cc3Cl)nc3ccccn23)CCC1=O`, the half-inhibitory concentration (IC50) against MAP kinase p38 [11] amounted to 220 nM; in test [1], 94 nM; on MAP kinase p38 [2], 22 nM; in test [4] it was 14 nM. The inhibition in [7] was 4%.

In the case of `O=c1ccc(-c2c(-c3ccc(F)cc3Cl)nc3ccccn23)nn1-c1ccccc1Cl`, the IC50 in test [1] turned out to be 171 nM; against MAP kinase p38 [2], 161 nM; in [4] it was 76 nM. The inhibition in test [3] was found to be 0%.

As for `O=C1CCC(c2c(-c3cccc(C(F)(F)F)c3)nc3ccccn23)=NN1c1ccccc1Cl`, the values for the IC50 in test [1] and in test [4] were 355 nM and 171 nM, respectively. The figures for the inhibition (on MAP kinase p38 [5]; in [3]) were 72% and 0%, respectively.

Turning to `Cc1ccccc1N1N=C(c2c(-c3cccc(Cl)c3Cl)nc3ccccn23)CCC1=O`, the figures for the inhibition in [14], in [15] and in test [16] were 0%, 33% and 36%, respectively. For the same molecule, the IC50 on MAP kinase p38 [2] is 170 nM.

`Cc1ccccc1-n1nc(-c2c(-c3cccc(Cl)c3Cl)nc3ccccn23)ccc1=O`: the half-inhibitory concentration (IC50) worked out at 500 nM against MAP kinase p38 [11], 44 nM in test [1], 6 nM on MAP kinase p38 [2] and 22 nM in test [4]. The inhibition in [3] was found to be 15%.
